These results are taken from ChEMBL document CHEMBL1122886, “Nucleoside conjugates. 6. Synthesis and comparison of antitumor activity of 1-beta-D-arabinofuranosylcytosine conjugates of corticosteroids and selected lipophilic alcohols” (1985).

Each structure is given as a SMILES string.

Assay [1] relates to L1210. Kind of assay: Percent hydrolysis by phosphodiesterase I at 24-h incubation after 30-minutes incubation. Format: functional, Mus musculus.
The species named for assay [2] is Mus musculus. Kind of assay: Percent increase in life span in mice bearing lymphoid leukemia, treatment schedule is 1-5 qd. Format: functional. The method, boiled down:
(§1)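 C3D2F1/J mice (C3H/HEJ female × DBA/2J male), groups of six, av wt 25 g, inoculated ip with 1 × 10^6 L1210 cells. Daily ip treatment (qd 1-5 or qd 1-9) started 24 h after inoculation, over a wide dose range. Mice observed daily until death or 45 days. ILS = (T/C − 1) × 100. Active range is doses giving ILS ≥25%; optimum dose gives the greatest ILS.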

The species entered for assay [3] is Mus musculus. Briefly: Dose producing greatest increase in life span of mice bearing lymphoid leukemia, treatment schedule is 1-5 qd. Format: functional. The method, boiled down:
as §1

In assay [4] the test system is L1210. Kind of assay: In vitro cytotoxicity with cleavage by phosphodiesterase-I concentration for 50% loss of viability was determined at 72 hours. Format: functional. Particulars: Mus musculus, L1210, 72 h; read-out: ED50 (the source's name).
Assay [5] is filed under the species Mus musculus. Kind of assay: Weight change observed on day 8 in mice bearing lymphoid leukemia, treatment schedule is 1-5 qd. Format: functional. The method, boiled down:
(§2)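 C3D2F1/J mice (C3H/HEJ female × DBA/2J male), groups of six, average weight 25 g, were inoculated ip with 1 × 10^6 L1210 cells. Ip treatment began 24 h after inoculation, daily on days 1-5 or 1-9, over a wide dose range. Mice were observed daily until death or 45 days. Body-weight change was recorded, and ILS was calculated as (T/C − 1) × 100.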

For assay [6], the species on record is Mus musculus. Kind of assay: Number of animals survived after 30-days in mice bearing lymphoid leukemia, treatment schedule is 1-5 qd. Format: functional. The method, boiled down: as §1
For assay [7], the system named is Mus musculus. Kind of assay: Dose producing greatest increase in life span >/=25% in mice bearing lymphoid leukemia, treatment schedule is 1-5 qd; 20-60 [mg(umol)/kg] /day. Format: functional. Put shortly:
as §1

In assay [8] the test system is Mus musculus. Briefly: In vivo antitumor activity against intraperitoneally inoculated L1210 Lymphoid leukemic mice (Dose producing greatest increase in life span, treatment schedule is 1- 9 qd). Format: functional. Put shortly:
as §1

Assay [9] deals with Mus musculus. Kind of assay: In vivo antitumor activity against intraperitoneally inoculated L1210 lymphoid leukemic mice (Weight change observed on day 8.Treatment schedule is 1-9 qd). Format: functional. Put shortly:
as §2

Assay [10] relates to Mus musculus. Briefly: Dose producing greatest increase in life span >/=25% in mice bearing lymphoid leukemia, treatment schedule is 1-5 qd; 5-80 [mg(umol)/kg] /day. Format: functional. Put shortly: as §1
The species named for assay [11] is Mus musculus. Kind of assay: Number of animals survived after 30-days in mice bearing lymphoid leukemia, treatment schedule is 1-9 qd. Format: functional. Put shortly:
as §1

Assay [12] deals with Mus musculus. Kind of assay: Dose producing greatest increase in life span >/=25% in mice bearing lymphoid leukemia, treatment schedule is 1-9 qd; 5-20 [mg(umol)/kg] /day. Format: functional. The method, boiled down: as §1
Assay [13] is filed under the species Mus musculus. Kind of assay: Percent increase in life span in mice bearing lymphoid leukemia, treatment schedule is 1-9 qd. Format: functional. The method, boiled down:
as §1

In assay [14] the test system is Mus musculus. Briefly: Dose producing greatest increase in life span >/=25% in mice bearing lymphoid leukemia, treatment schedule is 1-5 qd; 40-60 [mg(umol)/kg] /day. Format: functional. Put shortly:
as §1

Assay [15] relates to Mus musculus. Kind of assay: In Vivo Antitumor activity against intraperitoneally inoculated L1210 Lymphoid leukemic mice. Percent increase in life span. Treatment schedule is 1-9 qd. Format: functional. The method, boiled down:
as §1

The test system of assay [16] is Mus musculus. Briefly: Dose producing greatest increase in life span >/=25% in mice bearing lymphoid leukemia, treatment schedule is 1-5 qd; 20-80 [mg(umol)/kg] /day. Format: functional. Put shortly: as §1
Assay [17] deals with Mus musculus. Briefly: In Vivo Antitumor activity against intraperitoneally inoculated L1210 Lymphoid leukemic mice. Number of animals survived after 30-days. Treatment schedule is 1-9 qd. Format: functional. Put shortly:
as §1

The subject of assay [18] is Mus musculus. Briefly: Dose producing greatest increase in life span >/=25% in mice bearing lymphoid leukemia, treatment schedule is 1-9 qd; 40-80 [mg(umol)/kg] /day. Format: functional. The method, boiled down:
as §1

Take `CCCCCCCCCCCCCCCCOP(=O)(O)OP(=O)(O)OC[C@H]1OC(n2ccc(N)nc2=O)[C@@H](O)[C@@H]1O` (stereo partly drawn): the Hydrolysis in the assay with L1210 [1] worked out at 80%. Further, the ILS in the assay filed under Mus musculus [2] stood at 38%. Moreover, the Optimal dose in the assay filed under Mus musculus [3] amounted to 40 mg/kg/day. In the assay on L1210 [4], the EC50 turned out to be 4300 nM. For the same molecule, the Weight change in the assay listed under Mus musculus [5] was found to be 2.92 g mouse-1 on day 8. In the assay listed under Mus musculus [6], this molecule gave a 30 day survivors of 0. For the same molecule, in the assay with Mus musculus [7], the Active dose range came to 20 mg/kg/day.
For `CC12CCC(=O)C=C1CCC1C2CCC2(C)C1CC[C@]2(O)C(=O)COP(=O)(O)OP(=O)(O)OC[C@H]1OC(n2ccc(N)nc2=O)[C@@H](O)[C@@H]1O` (stereo partly drawn), the Hydrolysis in the assay with L1210 [1] is reported as 100%. The ILS in the assay listed under Mus musculus [2] was found to be 33%. This molecule also returned an Optimal dose in the assay filed under Mus musculus [3] of 60 mg/kg/day. Also, in the assay on L1210 [4], the EC50 came out at 20 nM. In the assay filed under Mus musculus [5], this molecule gave a Weight change of -2.15 g mouse-1 on day 8. Moreover, the 30 day survivors in the assay filed under Mus musculus [6] is listed as 0. Moreover, the Active dose range in the assay with Mus musculus [7] came to 20 mg/kg/day.
Take `Nc1ccn([C@@H]2O[C@H](CO)[C@@H](O)[C@@H]2O)c(=O)n1` [CYTARABINE]: the Optimal dose in the assay with Mus musculus [8] and in the assay listed under Mus musculus [3] was 9.2 mg/kg/day in each case. Besides, the Weight change is reported as -4.56 g mouse-1 on day 8 in the assay on Mus musculus [9] and -2.66 g mouse-1 on day 8 in the assay filed under Mus musculus [5]. Moreover, the ILS is recorded as 63% in the assay listed under Mus musculus [2] and 138% in the assay listed under Mus musculus [13]. Besides, the EC50 in the assay on L1210 [4] turned out to be 190 nM. For the same molecule, the Active dose range with Mus musculus [10] and in the assay with Mus musculus [12] was 5 mg/kg/day throughout. Moreover, the 30 day survivors in the assay listed under Mus musculus [11] and in the assay listed under Mus musculus [6] was 1 each time.
The molecule `Nc1ccn(C2O[C@H](COP(=O)(O)OCCCl)[C@@H](O)[C@@H]2O)c(=O)n1` (stereo partly drawn) showed a Hydrolysis in the assay on L1210 [1] of 2%. The EC50 in the assay with L1210 [4] amounted to 3130 nM.
Taken in the same sequence, the figures for `Nc1ccn(C2O[C@H](COP(=O)(O)OCC34CC5CC(CC(C5)C3)C4)[C@@H](O)[C@@H]2O)c(=O)n1` (stereo partly drawn) were 9% and 1250 nM.
`CC12CCC(=O)C=C1CCC1C2C(=O)CC2(C)C1CC[C@]2(O)C(=O)COP(=O)(O)OP(=O)(O)OC[C@H]1OC(n2ccc(N)nc2=O)[C@@H](O)[C@@H]1O` (stereo partly drawn) registered a Hydrolysis with L1210 [1] of 100%. For the same molecule, the ILS in the assay listed under Mus musculus [2] worked out at 36%. In the assay listed under Mus musculus [3], the Optimal dose was found to be 40 mg/kg/day. The EC50 in the assay with L1210 [4] is 80 nM. This molecule also displayed a Weight change in the assay listed under Mus musculus [5] of -0.78 g mouse-1 on day 8. The molecule further registered an Active dose range in the assay with Mus musculus [14] of 40 mg/kg/day. In the assay listed under Mus musculus [6], this molecule came in with a 30 day survivors of 0.
In the assay on L1210 [1], `CC12CCC(=O)C=C1CCC1C2CCC2(C)C1CC[C@@H]2C(=O)COP(=O)(O)OP(=O)(O)OC[C@H]1OC(n2ccc(N)nc2=O)[C@@H](O)[C@@H]1O` (stereo partly drawn) gave a Hydrolysis of 100%. Moreover, the ILS in the assay filed under Mus musculus [2] is 22%. The same molecule yielded an Optimal dose in the assay filed under Mus musculus [3] of 20 mg/kg/day. Moreover, the EC50 with L1210 [4] was 160 nM. The molecule further displayed a Weight change in the assay filed under Mus musculus [5] of -3.73 g mouse-1 on day 8. In the assay listed under Mus musculus [6], this molecule returned a 30 day survivors of 0.
Take `Nc1ccn([C@@H]2O[C@H](COP(=O)(O)O)[C@@H](O)[C@H]2O)c(=O)n1`: the EC50 in the assay on L1210 [4] is 50 nM.
`Nc1ccn(C2O[C@H](COP(=O)(O)OCC3CCCCC3)[C@@H](O)[C@@H]2O)c(=O)n1` (stereo partly drawn) yielded a Hydrolysis in the assay on L1210 [1] of 0%. For the same molecule, the ILS in the assay filed under Mus musculus [2] was -5%. In the assay filed under Mus musculus [3], this molecule displayed an Optimal dose of 40 mg/kg/day. Further, the EC50 in the assay on L1210 [4] was found to be 7000 nM. In addition, in the assay filed under Mus musculus [5], the Weight change was -0.67 g mouse-1 on day 8. In the assay listed under Mus musculus [6], this molecule displayed a 30 day survivors of 0.
As for `C[C@]12C[C@H](O)[C@H]3[C@@H](CCC4=CC(=O)CC[C@@]43C)[C@@H]1CC[C@@H]2C(=O)COP(=O)(O)O.Nc1ccn([C@@H]2O[C@H](COP(=O)(O)O)[C@@H](O)[C@@H]2O)c(=O)n1`, in the assay on L1210 [4], the EC50 stood at 80 nM.
Turning to `Nc1ccn(C2O[C@H](COP(=O)(O)OP(=O)(O)OCC3CCCCC3)[C@@H](O)[C@@H]2O)c(=O)n1` (stereo partly drawn), the Hydrolysis in the assay on L1210 [1] is on record as 80%. Moreover, the EC50 with L1210 [4] is 5600 nM.
For `CC12CC(O)C3C4C=CC(=O)C=C4CCC3C1CC[C@]2(O)C(=O)COP(=O)(O)OP(=O)(O)OC[C@H]1OC(n2ccc(N)nc2=O)[C@@H](O)[C@@H]1O` (stereo partly drawn), in the assay listed under Mus musculus [2], the ILS was 116%.
As for `CCCCCCCCCCCCCCCCOP(=O)(O)OC[C@H]1O[C@@H](n2ccc(N)nc2=O)[C@@H](O)[C@@H]1O`, the Hydrolysis in the assay with L1210 [1] came out at 0%. Also, in the assay listed under Mus musculus [2], the ILS is reported as -22%. In the assay listed under Mus musculus [3], this molecule yielded an Optimal dose of 20 mg/kg/day. The EC50 in the assay with L1210 [4] came to 16500 nM. For the same molecule, in the assay filed under Mus musculus [5], the Weight change was -4.75 g mouse-1 on day 8. Also, the No. of survivors in the assay listed under Mus musculus [6] is recorded as 0.
Molecule `Nc1ccn([C@@H]2O[C@H](COP(=O)(O)OCCC34CC5CC(CC(C5)C3)C4)[C@@H](O)[C@@H]2O)c(=O)n1` showed a Hydrolysis with L1210 [1] of 25%. Further, the ILS in the assay listed under Mus musculus [2] was 18%. Further, the Optimal dose in the assay listed under Mus musculus [3] came to 40 mg/kg/day. The EC50 with L1210 [4] turned out to be 310 nM. Besides, the Weight change in the assay filed under Mus musculus [5] is reported as 0.87 g mouse-1 on day 8. The molecule further returned a 30 day survivors in the assay listed under Mus musculus [6] of 0.
Turning to `CC12CCC(=O)C=C1CCC1C2C(O)CC2(C)C1CC[C@@H]2C(=O)COP(=O)(O)OP(=O)(O)OC[C@H]1OC(n2ccc(N)nc2=O)[C@@H](O)[C@@H]1O` (stereo partly drawn), the results for the Optimal dose in the assay with Mus musculus [8] and in the assay listed under Mus musculus [3] were 80 mg/kg/day and 60 mg/kg/day, respectively. In addition, the Weight change was -1.95 g mouse-1 on day 8 with Mus musculus [9] and -0.45 g mouse-1 on day 8 in the assay listed under Mus musculus [5]. Also, the Hydrolysis in the assay on L1210 [1] is 100%. The ILS in the assay filed under Mus musculus [2] worked out at 95%; with Mus musculus [15], 152%. Further, the EC50 in the assay with L1210 [4] was 90 nM. The Active dose range in the assay with Mus musculus [16] came out at 20 mg/kg/day; in the assay on Mus musculus [18], 40 mg/kg/day. The 30 day survivors in the assay listed under Mus musculus [6] is 0; with Mus musculus [17] it was 2.
As to `CC12CCC(=O)C=C1CCC1C2C(O)CC2(C)C1CC[C@]2(O)C(=O)COP(=O)(O)OP(=O)(O)OC[C@H]1OC(n2ccc(N)nc2=O)[C@@H](O)[C@@H]1O` (stereo partly drawn), the ILS in the assay filed under Mus musculus [2] is 86%.
